We go through 5 molecules from ChEMBL document CHEMBL4152223 (Eur J Med Chem, 2018).

The subject of data set [1] is Mycobacterium tuberculosis. The experiment in a line: Antimycobacterial activity against Mycobacterium tuberculosis H37Rv after 14 days. The format is functional. The following applies: 336 h.
The subject of data set [2] is Mycobacterium kansasii. As to the kind of experiment: Antimycobacterial activity against Mycobacterium kansasii 235/80 after 21 days. The data set is classed as functional. The conditions noted are these: 235/80, 504 h.
The subject of data set [3] is Mycobacterium kansasii. As to the kind of experiment: Antimycobacterial activity against Mycobacterium kansasii 6509/96 after 21 days. The conditions noted are these: 6509/96, 504 h. The format is functional.
Data set [4] concerns Mycobacterium kansasii. As to the kind of experiment: Antimycobacterial activity against Mycobacterium kansasii 6509/96 after 7 days. The format is functional. The conditions noted are these: 6509/96, 168 h.
The subject of data set [5] is Mycobacterium avium. As to the kind of experiment: Antimycobacterial activity against INH/RIF/OFX resistant Mycobacterium avium 330/88 after 14 days. The data set is classed as functional. The conditions noted are these: 330/88, 336 h.
Data set [6] can be described thus: Selectivity index, ratio of IC50 for human HepG2 cells to MIC for Mycobacterium kansasii 235/80. The data set is classed as toxicity. The conditions noted are these: read-out: Selectivity Index. The gist of the method: (§1)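 SI is calculated as HepG2 IC50 divided by MIC. HepG2 cells (passage 2-4) were grown in EMEM with 10% FBS, L-glutamine and non-essential amino acids. Compounds in DMSO were tested in triplicate at eight concentrations, and viability was read by MTS tetrazolium reduction. IC50 is the concentration reducing viability to 50% of control. 10% DMSO served as the 0% viability control.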

Data set [7] relates to Mycobacterium kansasii. The experiment in a line: Antimycobacterial activity against Mycobacterium kansasii 235/80 after 14 days. The data set is classed as functional. The conditions noted are these: 235/80, 336 h.
Data set [8] is described as follows: Selectivity index, ratio of IC50 for human HepG2 cells to MIC for Mycobacterium tuberculosis H37Rv after 14 days. The format is toxicity. The following applies: read-out: Selectivity Index. An outline of the steps:
as §1

Data set [9] has as its system Mycobacterium kansasii. As to the kind of experiment: Antimycobacterial activity against Mycobacterium kansasii 235/80 after 7 days. The format is functional. The conditions noted are these: 235/80, 168 h.
For data set [10], the system named is Mycobacterium kansasii. The experiment in a line: Antimycobacterial activity against Mycobacterium kansasii 6509/96 after 14 days. The data set is classed as functional. The following applies: 6509/96, 336 h.
Data set [11] relates to Mycobacterium tuberculosis. The experiment in a line: Antimycobacterial activity against Mycobacterium tuberculosis H37Rv after 21 days. The format is functional. The conditions noted are these: 504 h.
Data set [12] in a line: Selectivity index, ratio of IC50 for human HepG2 cells to MIC for Mycobacterium kansasii 6509/96. The format is toxicity. The following applies: read-out: Selectivity Index. An outline of the steps:
as §1

A further data set deals with HepG2. The experiment in a line: Cytotoxicity against human HepG2 cells assessed as reduction in cell viability by MTS assay. The format is cell-based. An outline of the steps: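 HepG2 human hepatocellular carcinoma cells (passage 2-4) were cultured in Eagle's MEM with 10% FBS, 1% L-glutamine and non-essential amino acids. Compounds were dissolved in DMSO and tested in triplicate at eight concentrations. Viability was read by colorimetric MTS tetrazolium reduction. Controls were 100% viability and 0% viability (10% DMSO). IC50 is the concentration reducing viability to 50% of control.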
(Formazan colour is commonly taken as a measure of viable cells.)

Data set [13] concerns Mycobacterium avium. The experiment in a line: Antimycobacterial activity against INH/RIF/OFX resistant Mycobacterium avium 330/88 after 21 days. The format is functional. The conditions noted are these: 330/88, 504 h.
For data set [14], the system named is Mycobacterium tuberculosis. As to the kind of experiment: Antimycobacterial activity against Mycobacterium tuberculosis H37Rv after 25 days by drop dilution method. The data set is classed as functional, organism-based.
Data set [15] addresses T1, Enoyl-[acyl-carrier-protein] reductase [NADH] (Mycobacterium tuberculosis) (UniProt P9WGR1).
T1 sequence (whole entry): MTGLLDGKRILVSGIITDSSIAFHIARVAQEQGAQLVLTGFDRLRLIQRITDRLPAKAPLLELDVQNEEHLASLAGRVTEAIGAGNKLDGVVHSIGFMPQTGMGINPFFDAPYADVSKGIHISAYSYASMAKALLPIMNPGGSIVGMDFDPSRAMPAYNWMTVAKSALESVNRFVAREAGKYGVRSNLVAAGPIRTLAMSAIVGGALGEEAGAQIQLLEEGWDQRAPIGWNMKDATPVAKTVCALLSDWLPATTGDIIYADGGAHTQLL
The experiment in a line: Inhibition of Mycobacterium tuberculosis H37Rv InhA assessed as reduction of cardiolipin synthesis at 4 to 8 uM preincubated for 24 hrs followed by [14C]acetate addition and measured after 24 hrs by TLC analysis.

The subject of data set [16] is Mycobacterium tuberculosis. The experiment in a line: Antimycobacterial activity against Mycobacterium tuberculosis H37Rv over producing InhA after 25 days by drop dilution method. The format is functional, organism-based.
Data set [17] concerns the target T1, Enoyl-[acyl-carrier-protein] reductase [NADH] (Mycobacterium tuberculosis). As to the kind of experiment: Inhibition of Mycobacterium tuberculosis H37Rv InhA assessed as reduction of trehalose monomycolate synthesis at 4 to 8 uM preincubated for 24 hrs followed by [14C]acetate addition and measured after 24 hrs by TLC analysis.
Data set [18] has the same target. The experiment in a line: Inhibition of Mycobacterium tuberculosis H37Rv InhA assessed as reduction of phosphatidylethanolamine synthesis at 4 to 8 uM preincubated for 24 hrs followed by [14C]acetate addition and measured after 24 hrs by TLC analysis.
Data set [19] shares this target. The experiment in a line: Inhibition of Mycobacterium tuberculosis H37Rv InhA assessed as reduction of alpha mycolic acid synthesis at 4 to 8 uM preincubated for 24 hrs followed by [14C]acetate addition and measured after 24 hrs by TLC analysis.
The target is the same in data set [20]. The experiment in a line: Inhibition of Mycobacterium tuberculosis H37Rv InhA assessed as reduction of methoxy and keto mycolic acid synthesis at 4 to 8 uM preincubated for 24 hrs followed by [14C]acetate addition and measured after 24 hrs by TLC analysis.
Data set [21] has the same target. The experiment in a line: Inhibition of Mycobacterium tuberculosis H37Rv InhA assessed as reduction of methyl esters of fatty acid synthesis at 4 to 8 uM preincubated for 24 hrs followed by [14C]acetate addition and measured after 24 hrs by TLC analysis.
Data set [22] shares this target. The experiment in a line: Inhibition of Mycobacterium tuberculosis H37Rv InhA assessed as reduction of trehalose dimycolate synthesis at 4 to 8 uM preincubated for 24 hrs followed by [14C]acetate addition and measured after 24 hrs by TLC analysis.

Converted amounts (≈) assume the structure as drawn. The source made the active and inactive calls. The rule behind the calls is not given here. Bounds are passed on as bounds.

Take `CCCNC(=O)NNC(=O)c1ccncc1`: the MIC (usually the lowest concentration that inhibits growth of the organism) came out at 1 µM (≈ 0.222 µg/mL) in [1]; 16 µM (≈ 3.56 µg/mL) with Mycobacterium kansasii [2]; 8 µM (≈ 1.78 µg/mL) with Mycobacterium kansasii [3]; 4 µM (≈ 0.889 µg/mL) in the data set with Mycobacterium kansasii [4]; 250 µM (≈ 55.6 µg/mL) in the data set on Mycobacterium avium [5]; 8 µM (≈ 1.78 µg/mL) in the data set on Mycobacterium kansasii [7]. The MIC turned out to be 4 µM (≈ 0.889 µg/mL) against Mycobacterium kansasii [9], 8 µM (≈ 1.78 µg/mL) against Mycobacterium kansasii [10], 1 µM (≈ 0.222 µg/mL) in [11] and 500 µM (≈ 111 µg/mL) in the data set on Mycobacterium avium [13]. The selectivity ratio in [6] and in [12] was over 312 throughout. The selectivity ratio at 336 h in data set [8] was over 5000. For the same molecule, in the data set on HepG2, the IC50 (in general, the midpoint of a concentration-inhibition curve) was over 5 mM.
Turning to `CCCCCNC(=O)NNC(=O)c1ccncc1`, the MIC was 8 µM (≈ 2 µg/mL) in data set [1]; 125 µM (≈ 31.3 µg/mL) against Mycobacterium kansasii [2]; 125 µM (≈ 31.3 µg/mL) in the data set with Mycobacterium kansasii [3]; 125 µM (≈ 31.3 µg/mL) against Mycobacterium kansasii [4]; over 1000 µM against Mycobacterium avium [5]; 125 µM (≈ 31.3 µg/mL) in the data set with Mycobacterium kansasii [7]. The MIC with Mycobacterium kansasii [9] is 62.5 µM (≈ 15.6 µg/mL); with Mycobacterium kansasii [10], 125 µM (≈ 31.3 µg/mL); in [11], 8 µM (≈ 2 µg/mL); with Mycobacterium avium [13], over 1000 µM. Besides, the selectivity ratio in data set [6] and in [12] was over 32 throughout. The selectivity ratio at 336 h in [8] is over 500. In the data set on HepG2, the IC50 was over 4 mM.
Take `CCCCCCCCCCCCNc1nnc(-c2ccncc2)o1`: the outcome in data set [14] and in data set [16] was Active. The minimal inhibitory concentration (MIC) in data set [1] came to 4 µM (≈ 1.32 µg/mL); against Mycobacterium kansasii [2], 125 µM (≈ 41.3 µg/mL); with Mycobacterium kansasii [3], 125 µM (≈ 41.3 µg/mL); against Mycobacterium kansasii [4], 125 µM (≈ 41.3 µg/mL); with Mycobacterium avium [5] it was 8 µM (≈ 2.64 µg/mL); in the data set on Mycobacterium kansasii [7], 125 µM (≈ 41.3 µg/mL). Besides, the MIC stood at 125 µM (≈ 41.3 µg/mL) against Mycobacterium kansasii [9], 125 µM (≈ 41.3 µg/mL) in the data set with Mycobacterium kansasii [10], 8 µM (≈ 2.64 µg/mL) in data set [11] and 16 µM (≈ 5.29 µg/mL) in the data set on Mycobacterium avium [13]. In addition, the inhibition result in data set [15], in [17], in data set [18], in [19], in data set [20] and in data set [21] was “inactive” throughout. For the same molecule, the inhibition entry in data set [22] was “inactive”. Moreover, the selectivity ratio at 336 h in data set [8] was over 6.25. Moreover, the IC50 in the data set with HepG2 was over 0.05 mM.
Take `CCCCCCCCCCCCCCNC(=O)NNC(=O)c1ccncc1`: the minimal inhibitory concentration (MIC) in data set [1] was 32 µM (≈ 12 µg/mL); with Mycobacterium kansasii [2] it was 62.5 µM (≈ 23.5 µg/mL); in the data set on Mycobacterium kansasii [3] it was 62.5 µM (≈ 23.5 µg/mL); with Mycobacterium kansasii [4], 32 µM (≈ 12 µg/mL); against Mycobacterium avium [5] it was 125 µM (≈ 47.1 µg/mL); against Mycobacterium kansasii [7] it was 62.5 µM (≈ 23.5 µg/mL). The MIC against Mycobacterium kansasii [9] came to 32 µM (≈ 12 µg/mL); in the data set with Mycobacterium kansasii [10] it was 62.5 µM (≈ 23.5 µg/mL); in data set [11] it was 62.5 µM (≈ 23.5 µg/mL); in the data set on Mycobacterium avium [13], 125 µM (≈ 47.1 µg/mL). For the same molecule, in the data set with HepG2, the half-maximal inhibitory concentration (IC50) was over 0.05 mM.
As for `CCNC(=O)NNC(=O)c1ccncc1`, the MIC came to 1 µM (≈ 0.208 µg/mL) in data set [1]; 62.5 µM (≈ 13 µg/mL) in the data set on Mycobacterium kansasii [2]; 62.5 µM (≈ 13 µg/mL) against Mycobacterium kansasii [3]; 32 µM (≈ 6.66 µg/mL) in the data set with Mycobacterium kansasii [4]; 1000 µM (≈ 208 µg/mL) against Mycobacterium avium [5]; 62.5 µM (≈ 13 µg/mL) with Mycobacterium kansasii [7]. Moreover, the MIC against Mycobacterium kansasii [9] is 32 µM (≈ 6.66 µg/mL); in the data set with Mycobacterium kansasii [10] it was 62.5 µM (≈ 13 µg/mL); in data set [11] it was 2 µM (≈ 0.416 µg/mL); against Mycobacterium avium [13], over 1000 µM. Further, the selectivity ratio in data set [6] and in data set [12] was over 64 each time. Further, the selectivity ratio at 336 h in [8] is over 2000. Further, the IC50 with HepG2 is over 4 mM.
